Results as given in ChEMBL document CHEMBL1275425, “Mechanism of inhibition of human immunodeficiency virus type 1 reverse transcriptase by a stavudine analogue, 4'-ethynyl stavudine triphosphate” (Antimicrob Agents Chemother, 2008).

Tests used:
[1] = biological target: T1, Human immunodeficiency virus type 1 reverse transcriptase (Human immunodeficiency virus 1, UniProt Q72547, M184V); experiment: Inhibition of RNA-dependent DNA polymerase activity of HIV 1 reverse transcriptase M184V mutant assessed as incorporation of dTMP by burst assay using RNA/DNA Primer/Template combination
How it was run: (§1)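 Pre-steady-state burst assay by rapid chemical quench at 25°C. Wild-type or M184V HIV-1 RT was preincubated with 5′-32P-labelled primer annealed to a DNA or RNA template. Final conditions were 100 nM enzyme, 300 nM P/T, and 1 mM nucleotide in 50 mM Tris-HCl pH 7.8 with 50 mM NaCl and MgSO4. Reactions were quenched with EDTA and products resolved by urea-PAGE with phosphorimaging. Data were fitted to the burst equation to give amplitude, kob and kss.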

[2] = biological target: T2, Human immunodeficiency virus type 1 reverse transcriptase (Human immunodeficiency virus 1, UniProt Q72547); experiment: Inhibition of RNA-dependent DNA polymerase activity of HIV 1 reverse transcriptase assessed as incorporation of dTMP by burst assay using RNA/DNA Primer/Template combination; how it was run: as §1
[3] = biological target: T1, Human immunodeficiency virus type 1 reverse transcriptase; experiment: Inhibition of DNA-dependent DNA polymerase activity of HIV 1 reverse transcriptase M184V mutant assessed as incorporation of dTMP by burst assay using DNA/DNA Primer/Template combination; how it was run: as §1
[4] = biological target: T2, Human immunodeficiency virus type 1 reverse transcriptase; experiment: Inhibition of DNA-dependent DNA polymerase activity of HIV 1 reverse transcriptase assessed as incorporation of dTMP by burst assay using DNA/DNA Primer/Template combination; how it was run: as §1
[5] = tested on: Human immunodeficiency virus type 1 reverse transcriptase (Human immunodeficiency virus 1), Q72547 [M184V]; experiment: Activity of DNA-dependent DNA polymerase activity of HIV 1 reverse transcriptase M184V mutant assessed as incorporation of dTMP by burst assay using DNA/DNA Primer/Template combination
How it was run: (§2)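 Purified HIV-1 RT (wild type or M184V built by site-directed mutagenesis) was preincubated with a 5′-32P-labeled primer annealed to a DNA or RNA template. It was rapidly mixed in a quench-flow at 25°C in 50 mM Tris-HCl pH 7.8 with 50 mM NaCl and MgSO4. Final: 300 nM P/T, 100 nM enzyme, 1 mM nucleotide. Reactions were EDTA-quenched at set times, run on urea-PAGE and phosphorimaged, then fitted to the burst equation.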

[6] = biological target: Human immunodeficiency virus type 1 reverse transcriptase (Human immunodeficiency virus 1) (UniProt Q72547); experiment: Activity of DNA-dependent DNA polymerase activity of HIV 1 reverse transcriptase assessed as incorporation of dTMP by burst assay using DNA/DNA Primer/Template combination; how it was run: as §2
[7] = tested on: Human immunodeficiency virus type 1 reverse transcriptase (Human immunodeficiency virus 1), Q72547 [M184V]; experiment: Activity of RNA-dependent DNA polymerase activity of HIV 1 reverse transcriptase M184V mutant assessed as incorporation of dTMP by burst assay using RNA/DNA Primer/Template combination; how it was run: as §1
[8] = biological target: Human immunodeficiency virus type 1 reverse transcriptase (Human immunodeficiency virus 1) (UniProt Q72547); experiment: Activity of RNA-dependent DNA polymerase activity of HIV 1 reverse transcriptase assessed as incorporation of dTMP by burst assay using RNA/DNA Primer/Template combination; how it was run: as §2
[9] = tested on: Human immunodeficiency virus type 1 reverse transcriptase (Human immunodeficiency virus 1), Q72547 [M184V]; experiment: Ratio of Kpol/Kd for DNA-dependent DNA polymerase activity of HIV 1 reverse transcriptase M184V mutant assessed as incorporation of dTMP by burst assay using DNA/DNA Primer/Template combination
How it was run: (§3)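 Single-turnover rapid-quench assay at 25°C, Tris-HCl pH 7.8 and NaCl. Enzyme (250 nM wild-type or M184V RT) was in excess over 5′-32P-labelled DNA/DNA or DNA/RNA P/T (50 nM), with the nucleotide triphosphate concentration varied. First-phase observed rates were fitted to kobs = kpol[S]/(Kd + [S]) to obtain Kd and kpol. Incorporation efficiency was taken as kpol/Kd.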

[10] = biological target: Human immunodeficiency virus type 1 reverse transcriptase (Human immunodeficiency virus 1) (UniProt Q72547); experiment: Ratio of Kpol/Kd for DNA-dependent DNA polymerase activity of HIV 1 reverse transcriptase assessed as incorporation of dTMP by burst assay using DNA/DNA Primer/Template combination; how it was run: as §3
[11] = tested on: Human immunodeficiency virus type 1 reverse transcriptase (Human immunodeficiency virus 1), Q72547 [M184V]; experiment: Ratio of Kpol/Kd for RNA-dependent DNA polymerase activity of HIV 1 reverse transcriptase M184V mutant assessed as incorporation of dTMP by burst assay using RNA/DNA Primer/Template combination; how it was run: as §3
[12] = biological target: Human immunodeficiency virus type 1 reverse transcriptase (Human immunodeficiency virus 1) (UniProt Q72547); experiment: Ratio of Kpol/Kd for RNA-dependent DNA polymerase activity of HIV 1 reverse transcriptase assessed as incorporation of dTMP by burst assay using RNA/DNA Primer/Template combination; how it was run: as §3
[13] = biological target: T2, Human immunodeficiency virus type 1 reverse transcriptase; experiment: Inhibition of RNA-dependent DNA polymerase activity of HIV 1 reverse transcriptase assessed as incorporation of 4-EdTMP by burst assay using RNA/DNA Primer/Template combination
How it was run: (§4)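 Rapid chemical quench-flow at 25°C in 50 mM Tris-HCl pH 7.8, 50 mM NaCl. Wt or M184V HIV-1 RT (100 nM final) was preincubated with 5′-32P-labelled primer/template (300 nM final; DNA/DNA or DNA/RNA). It was mixed with buffer containing 20 mM MgSO4 (pre-mixing) and 2 mM nucleotide triphosphate (pre-mixing). Reactions were quenched at set times with 0.5 M EDTA and products resolved by urea-PAGE with phosphorimaging. Data were fitted to the burst equation.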

[14] = biological target: T1, Human immunodeficiency virus type 1 reverse transcriptase; experiment: Inhibition of DNA-dependent DNA polymerase activity of HIV 1 reverse transcriptase M184V mutant assessed as incorporation of 4-EdTMP by burst assay using DNA/DNA Primer/Template combination
[15] = biological target: T2, Human immunodeficiency virus type 1 reverse transcriptase; experiment: Inhibition of DNA-dependent DNA polymerase activity of HIV 1 reverse transcriptase assessed as incorporation of 4-EdTMP by burst assay using DNA/DNA Primer/Template combination; how it was run: as §4
[16] = tested on: Human immunodeficiency virus type 1 reverse transcriptase (Human immunodeficiency virus 1), Q72547 [M184V]; experiment: Activity of DNA-dependent DNA polymerase activity of HIV 1 reverse transcriptase M184V mutant assessed as incorporation of 4-EdTMP by burst assay using DNA/DNA Primer/Template combination; how it was run: as §2
[17] = biological target: Human immunodeficiency virus type 1 reverse transcriptase (Human immunodeficiency virus 1) (UniProt Q72547); experiment: Activity of DNA-dependent DNA polymerase activity of HIV 1 reverse transcriptase assessed as incorporation of 4-EdTMP by burst assay using DNA/DNA Primer/Template combination; how it was run: as §2
[18] = tested on: Human immunodeficiency virus type 1 reverse transcriptase (Human immunodeficiency virus 1), Q72547 [M184V]; experiment: Activity of RNA-dependent DNA polymerase activity of HIV 1 reverse transcriptase M184V mutant assessed as incorporation of 4-EdTMP by burst assay using RNA/DNA Primer/Template combination; how it was run: as §2
[19] = biological target: Human immunodeficiency virus type 1 reverse transcriptase (Human immunodeficiency virus 1) (UniProt Q72547); experiment: Activity of RNA-dependent DNA polymerase activity of HIV 1 reverse transcriptase assessed as incorporation of 4-EdTMP by burst assay using RNA/DNA Primer/Template combination; how it was run: as §2
[20] = tested on: Human immunodeficiency virus type 1 reverse transcriptase (Human immunodeficiency virus 1), Q72547 [M184V]; experiment: Ratio of Kpol/Kd for DNA-dependent DNA polymerase activity of HIV 1 reverse transcriptase M184V mutant assessed as incorporation of 4-EdTMP by burst assay using DNA/DNA Primer/Template combination
How it was run: (§5)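 Single-turnover rapid-quench at 25°C in Tris-HCl pH 7.8/NaCl/MgSO4 buffer, with enzyme in excess: 250 nM wild-type or M184V RT and 50 nM 5′-32P-labeled DNA/DNA or DNA/RNA primer/template. The incoming nucleotide concentration was varied. Products were resolved by urea-PAGE and phosphorimaged. First-phase rates were fitted to kobs = kpol[S]/(Kd+[S]), and efficiency was taken as kpol/Kd.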

[21] = biological target: Human immunodeficiency virus type 1 reverse transcriptase (Human immunodeficiency virus 1) (UniProt Q72547); experiment: Ratio of Kpol/Kd for DNA-dependent DNA polymerase activity of HIV 1 reverse transcriptase assessed as incorporation of 4-EdTMP by burst assay using DNA/DNA Primer/Template combination; how it was run: as §5
[22] = tested on: Human immunodeficiency virus type 1 reverse transcriptase (Human immunodeficiency virus 1), Q72547 [M184V]; experiment: Ratio of Kpol/Kd for RNA-dependent DNA polymerase activity of HIV 1 reverse transcriptase M184V mutant assessed as incorporation of 4-EdTMP by burst assay using RNA/DNA Primer/Template combination; how it was run: as §5
[23] = biological target: Human immunodeficiency virus type 1 reverse transcriptase (Human immunodeficiency virus 1) (UniProt Q72547); experiment: Ratio of Kpol/Kd for RNA-dependent DNA polymerase activity of HIV 1 reverse transcriptase assessed as incorporation of 4-EdTMP by burst assay using RNA/DNA Primer/Template combination; how it was run: as §5
[24] = tested on: Human immunodeficiency virus type 1 reverse transcriptase (Human immunodeficiency virus 1), Q72547 [M184V]; experiment: (§6) Selectivity index, ratio of Kpol/Kd for DNA-dependent DNA polymerase activity of HIV 1 reverse transcriptase M184V mutant assessed as incorporation of dTMP to Kpol/Kd for DNA-dependent DNA polymerase activity of HIV 1 reverse transcriptase reverse transcriptase M184V mutant assessed as incorporation of Ed4TMP
How it was run: (§7)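 Selectivity factor: the single-turnover incorporation efficiency (kpol/Kd) for dTTP divided by that for the analogue triphosphate. Both used the same RT (wild type or M184V) and the same primer/template, DNA/DNA or DNA/RNA. Kd and kpol came from hyperbolic fits of first-phase rates against nucleotide concentration, with 250 nM RT over 50 nM labeled P/T at 25°C.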

[25] = biological target: Human immunodeficiency virus type 1 reverse transcriptase (Human immunodeficiency virus 1) (UniProt Q72547); experiment: Selectivity index, ratio of Kpol/Kd for DNA-dependent DNA polymerase activity of HIV 1 reverse transcriptase assessed as incorporation of dTMP to Kpol/Kd for DNA-dependent DNA polymerase activity of HIV 1 reverse transcriptase reverse transcriptase assessed as incorporation of Ed4TMP; how it was run: as §7
[26] = tested on: Human immunodeficiency virus type 1 reverse transcriptase (Human immunodeficiency virus 1), Q72547 [M184V]; experiment: as §6, with “RNA-dependent” for “DNA-dependent”; how it was run: as §7
[27] = biological target: Human immunodeficiency virus type 1 reverse transcriptase (Human immunodeficiency virus 1) (UniProt Q72547); experiment: Selectivity index, ratio of Kpol/Kd for RNA-dependent DNA polymerase activity of HIV 1 reverse transcriptase assessed as incorporation of dTMP to Kpol/Kd for RNA-dependent DNA polymerase activity of HIV 1 reverse transcriptase reverse transcriptase assessed as incorporation of Ed4TMP; how it was run: as §7
[28] = biological target: T1, Human immunodeficiency virus type 1 reverse transcriptase; experiment: Inhibition of RNA-dependent DNA polymerase activity of HIV 1 reverse transcriptase M184V mutant assessed as incorporation of 4-EdTMP by single-turnover assay using RNA/DNA Primer/Template combination
[29] = biological target: T1, Human immunodeficiency virus type 1 reverse transcriptase; experiment: Inhibition of RNA-dependent DNA polymerase activity of HIV 1 reverse transcriptase M184V mutant assessed as incorporation of d4TMP by burst assay using RNA/DNA Primer/Template combination
[30] = biological target: T2, Human immunodeficiency virus type 1 reverse transcriptase; experiment: Inhibition of RNA-dependent DNA polymerase activity of HIV 1 reverse transcriptase assessed as incorporation of d4TMP by burst assay using RNA/DNA Primer/Template combination
[31] = biological target: T1, Human immunodeficiency virus type 1 reverse transcriptase; experiment: Inhibition of DNA-dependent DNA polymerase activity of HIV 1 reverse transcriptase M184V mutant assessed as incorporation of d4TMP by burst assay using DNA/DNA Primer/Template combination
[32] = biological target: T2, Human immunodeficiency virus type 1 reverse transcriptase; experiment: Inhibition of DNA-dependent DNA polymerase activity of HIV 1 reverse transcriptase assessed as incorporation of d4TMP by burst assay using DNA/DNA Primer/Template combination

Cc1cn([C@H]2C[C@H](O)[C@@H](COP(=O)(O)OP(=O)(O)OP(=O)(O)O)O2)c(=O)[nH]c1=O [DEOXYTHYMIDINE_TRIPHOSPHATE]
Kd [1]: 144 µM
Kd [2]: 67.1 µM
Kd [3]: 73.2 µM
Kd [4]: 15.4 µM
Activity [5]: 22.4 s⁻¹
Activity [6]: 22.6 s⁻¹
Activity [7]: 41.7 s⁻¹
Activity [8]: 65 s⁻¹
Ratio [9]: 0.31 µM⁻¹ s⁻¹
Ratio [10]: 1.47 µM⁻¹ s⁻¹
Ratio [11]: 0.29 µM⁻¹ s⁻¹
Ratio [12]: 0.97 µM⁻¹ s⁻¹

C#C[C@@]1(COP(=O)(O)OP(=O)(O)OP(=O)(O)O)C=C[C@H](n2cc(C)c(=O)[nH]c2=O)O1
Kd [13]: 11.4 µM
Kd [14]: 168 µM
Kd [15]: 15.8 µM
Activity [16]: 18.9 s⁻¹
Activity [17]: 12.1 s⁻¹
Activity [18]: 9.7 s⁻¹
Activity [19]: 11.7 s⁻¹
Ratio [20]: 0.11 µM⁻¹ s⁻¹
Ratio [21]: 0.77 µM⁻¹ s⁻¹
Ratio [22]: 0.22 µM⁻¹ s⁻¹
Ratio [23]: 1 µM⁻¹ s⁻¹
Ratio [24]: 2.8
Ratio [25]: 1.9
Ratio [26]: 1.3
Ratio [27]: 0.97
Kd [28]: 43.4 µM

Cc1cn([C@H]2C=C[C@@H](COP(=O)(O)OP(=O)(O)OP(=O)(O)O)O2)c(=O)[nH]c1=O [STAVUDINE TRIPHOSPHATE]
Kd [29]: 232 µM
Kd [30]: 40.8 µM
Kd [31]: 605 µM
Kd [32]: 48 µM
